Reference: paper PMC8383301 (Molecular Pharmaceutics, 2021)
“Also recorded” adds a separate entry of the source. Where two headings read alike, the source gives them in different places.

Key:
[1] = system: P-gp; settings: long-term exposure (60 days); rat brain microvascular endothelial cells in vitro; cited from earlier work
[2] = system: P-gp; settings: isolated brain capillaries in vitro; cited from earlier work
[3] = Safety of MC111 administration to rats; format: in vivo; settings: 6 mg/kg dose
[4] = system: P-glycoprotein (P-gp); assay: Western blot of P-gp expression in whole-brain tissue; format: in vivo, Wistar rats; settings: MC111 4.5 or 6 mg/kg, 24 h
[5] = system: pregnane X receptor (PXR); assay: Western blot of PXR expression in whole-brain tissue; format: in vivo, Wistar rats
Procedure, shortened: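 Male Wistar rats (RjHan:WI) got a single i.v. tail-vein dose of 4.5 or 6 mg/kg (n = 6 each) or vehicle (n = 6) under isoflurane, 24 h before scanning. The vehicle was 5% DMSO, 10% PEG 300 and 85% water. Whole-brain tissue was extracted in cold RIPA with protease inhibitors (~10:1 v/w). Semidry transfer to PVDF ran 2 h; blocking was 1 h in 3% BSA/TBST. PXR was normalised to histone H3, and group means to control.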

[6] = system: breast cancer resistance protein (BCRP); settings: colo-320 and MCF7 cells; cited from earlier work
[7] = system: P-gp; settings: SW480 human colon adenocarcinoma cells; cited from earlier work
[8] = rat, in vivo, 4.5 mg/kg
[9] = system: P-gp; settings: colo-320 cells; cited from earlier work
[10] = system: P-glycoprotein (P-gp); design: species or system Wistar rats; settings: rat, in vivo
[11] = system: P-gp; settings: caco-2 cells; cited from earlier work
[12] = system: P-gp; settings: enriched diet; mice models of AD; cited from earlier work
[13] = system: P-gp; settings: transgenic mouse model of human AD; treatment for 7 days; cited from earlier work

CCC1(c2ccccc2)C(=O)NC(=O)NC1=O [phenobarbital]
P-gp expression levels and P-gp function [1]: increased

CC(C)=CCC[C@]1(C)[C@@H](CC=C(C)C)C[C@@]2(CC=C(C)C)C(=O)[C@]1(C(=O)C(C)C)C(=O)C(CC=C(C)C)=C2O [hyperforin]
P-gp expression and function [2]: increase

CCCC(CCC)C(=O)O [valproic acid]
P-gp expression levels and P-gp function [1]: increased

Oc1ccc(-c2ccc(CN3CCN(C4CCCCC4)CC3)cc2)cc1 [MC111, 4′-((4-cyclohexylpiperazin-1-yl)methyl)-[1,1′-biphenyl]-4-ol]
safety of administration [3]: safely administered
P-gp expression, treated vs control [4]: did not detect changes; also recorded: no significant differences
PXR expression levels, treated vs control [5]: did not detect any increase
PXR expression levels ([5]; high-dose group, MC111 6 mg/kg): tendency to lower levels
BCRP function and expression [6]: activates
P-gp expression [7]: increases
Ke vs control group [8]: no significant differences
[3H]verapamil efflux (P-gp function) [9]: increase
SUV–TAC of the whole brain, differences among the groups [10]: did not find any significant differences
decrease of whole-brain K1 compared to the low-dose group [10]: 29%
SUV40–60 min of the whole brain ([10]; 4.5 mg/kg): 0.45 ± 0.02
decrease of VT and K1 values compared to the control group ([10]; 4.5 mg/kg): not statistically significant
decrease of whole-brain K1 compared to controls ([10]; 4.5 mg/kg): 7%
decrease of whole-brain VT compared to controls ([10]; 4.5 mg/kg): 6%
K1 and VT values compared to the control group ([10]; 6 mg/kg): significant reduction
decrease of whole-brain K1 compared to controls ([10]; 6 mg/kg): 34%

COc1cc2c(c(OC)c1OC)-c1ccc(OC)c(=O)cc1[C@@H](NC(C)=O)CC2 [colchicine]
P-gp expression [11]: increased
P-gp function [11]: without increasing

O=C1NC(=O)C(c2ccccc2)(c2ccccc2)N1 [phenytoin]
P-gp expression levels and P-gp function [1]: increased

C=C1/C(=C\C=C2/CCC[C@]3(C)[C@@H]([C@H](C)CCCC(C)(C)O)CC[C@@H]23)C[C@@H](O)C[C@@H]1O [1,25-Dihydroxyvitamin D3]
Aβ deposition [12]: reduced
P-gp function [12]: induced

NC(=O)N1c2ccccc2C=Cc2ccccc21 [carbamazepine]
P-gp expression levels and P-gp function [1]: increased

CO[C@H]1/C=C/O[C@@]2(C)Oc3c(C)c(O)c4c(O)c(c(/C=N/N5CCN(C)CC5)c(O)c4c3C2=O)NC(=O)/C(C)=C\C=C\[C@H](C)[C@H](O)[C@@H](C)[C@@H](O)[C@@H](C)[C@H](OC(C)=O)[C@@H]1C [rifampin]
P-gp expression and function [2]: increase

CC(=O)[C@H]1[C@H](C#N)C[C@H]2[C@@H]3CC=C4C[C@@H](O)CC[C@]4(C)[C@H]3CC[C@@]21C [pregnenolone-16α-carbonitrile]
P-gp function [13]: restored
